In ChEMBL document CHEMBL2040844, “Anthranilic acid-based diamides derivatives incorporating aryl-isoxazoline pharmacophore as potential anticancer agents: design, synthesis and biological evaluation” (Eur J Med Chem, 2012):

How the values were obtained:
[1] = test system: HepG2; assay: Growth inhibition of human HepG2 cells at 40 ug/ml after 72 hrs by MTT assay; assay type: functional; conditions: HepG2, 72 h, read-out: GI
Summary of the method: (§1)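 Single-concentration screen at 40 µg/mL, reported as % cell growth inhibition. Cells were seeded at 2 × 10⁴ per well, grown to subconfluence, then treated for 72 h at 37 °C in humidified 5% CO₂. MTT was added for 4 h, formazan was dissolved in DMSO, and absorbance was read at 570 nm. Triplicate wells, three independent experiments; 5-FU served as positive control.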

[2] = test system: SGC-7901; assay: Growth inhibition of human SGC7901 cells at 40 ug/ml after 72 hrs by MTT assay; assay type: functional; conditions: SGC-7901, 72 h, read-out: GI; summary of the method: as §1
[3] = test system: BGC-823; assay: Growth inhibition of human BGC823 cells at 40 ug/ml after 72 hrs by MTT assay; assay type: functional; conditions: BGC-823, 72 h, read-out: GI; summary of the method: as §1
[4] = test system: NCI-H460; assay: Growth inhibition of human NCI-H460 cells at 40 ug/ml after 72 hrs by MTT assay; assay type: functional; conditions: NCI-H460, 72 h, read-out: GI; summary of the method: as §1
[5] = test system: MCF7; assay: Growth inhibition of human MCF7 cells at 40 ug/ml after 72 hrs by MTT assay; assay type: functional; conditions: MCF7, 72 h, read-out: GI; summary of the method: as §1
[6] = test system: HepG2; assay: Cytotoxicity against human HepG2 cells after 72 hrs by MTT assay; assay type: functional, cell-based; conditions: for IC50: HepG2, 72 h
Summary of the method: (§2)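 MTT assay. Cells were seeded at 2 × 10⁴ per well, grown to subconfluence, then exposed to serial dilutions of compound in test medium for 72 h at 37 °C in humidified 5% CO₂. MTT was added for 4 h, formazan was dissolved in DMSO, and absorbance was read at 570 nm. IC50 values were derived from dose-response. Triplicate wells, three independent experiments; 5-FU served as positive control.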

[7] = test system: SGC-7901; assay: Cytotoxicity against human SGC7901 cells after 72 hrs by MTT assay; assay type: functional, cell-based; conditions: SGC-7901, 72 h; summary of the method: as §2
[8] = test system: BGC-823; assay: Cytotoxicity against human BGC823 cells after 72 hrs by MTT assay; assay type: functional, cell-based; conditions: for IC50: BGC-823, 72 h; summary of the method: as §2
[9] = test system: NCI-H460; assay: Cytotoxicity against human NCI-H460 cells after 72 hrs by MTT assay; assay type: functional, cell-based; conditions: NCI-H460, 72 h; summary of the method: as §2
[10] = test system: MCF7; assay: Cytotoxicity against human MCF7 cells after 72 hrs by MTT assay; assay type: functional, cell-based; conditions: MCF7, 72 h; summary of the method: as §2

Row | Compound | inhibition of growth at 40 µg/mL [1] | inhibition of growth at 40 µg/mL [2] | inhibition of growth at 40 µg/mL [3] | inhibition of growth at 40 µg/mL [4] | inhibition of growth at 40 µg/mL [5] | IC50 [6] | IC50 [7] | IC50 [8] | IC50 [9] | IC50 [10] | Activity [6] | Activity [8]
1 | CNC(=O)c1ccccc1NC(=O)C1CC(c2ccc(F)cc2)=NO1 (configuration not stated) | 9.1% | 0% | 21.4% | 0% | 0% |  |  |  |  |  |  | 
2 | CCCNC(=O)c1cc(Cl)cc(C)c1NC(=O)C1CC(c2cc(OC)c(OC)c(OC)c2)=NO1 (configuration not stated) | 21.1% | 15.4% | 28% | 9.5% | 29.1% | > 100 µM | > 100 µM | > 100 µM | > 100 µM | > 100 µM |  | 
3 | CC(C)NC(=O)c1ccccc1NC(=O)C1CC(c2ccc(Cl)cc2)=NO1 (configuration not stated) | 5.5% | 13.6% | 14.6% | 0% | 0% |  |  |  |  |  |  | 
4 | Cc1cc(Cl)cc(C(=O)NC(C)C)c1NC(=O)C1CC(c2ccc(Cl)cc2)=NO1 (configuration not stated) | 12.3% | 24.2% | 38.7% | 10.3% | 3.9% |  |  |  |  |  |  | 
5 | Cc1cc(Cl)cc(C(=O)NC2CCCCC2)c1NC(=O)C1CC(c2ccc(Cl)cc2)=NO1 (configuration not stated) | 15.6% | 3.1% | 18.3% | 15.1% | 9.6% |  |  |  |  |  |  | 
6 | COc1cc(C2=NOC(C(=O)Nc3c(C)cc(Cl)cc3C(=O)NC(C)C)C2)cc(OC)c1OC (configuration not stated) | 12.9% | 0% | 11.7% | 0.5% | 9.1% |  |  |  |  |  |  | 
7 | COc1cc(C2=NOC(c3nc4c(C)cc(Cl)cc4c(=O)o3)C2)cc(OC)c1OC (configuration not stated) | 16.5% | 0% | 0% | 0% | 12.4% | > 100 µM | > 100 µM | > 100 µM | > 100 µM | > 100 µM |  | 
8 | CNC(=O)c1cc(Cl)cc(C)c1NC(=O)C1CC(c2cc(OC)c(OC)c(OC)c2)=NO1 (configuration not stated) | 30.6% | 27.3% | 34.1% | 5.5% | 26.1% | 67.6 µM | 65.5 µM | 54.1 µM | > 100 µM | > 100 µM |  | 
9 | Cc1cc(Cl)cc(C(=O)Nc2ccccc2)c1NC(=O)C1CC(c2ccc(F)cc2)=NO1 (configuration not stated) | 5.1% | 11.6% | 26.4% | 0% | 17% |  |  |  |  |  |  | 
10 | CCN(CC)C(=O)c1cc(Cl)cc(C)c1NC(=O)C1CC(c2cc(OC)c(OC)c(OC)c2)=NO1 (configuration not stated) | 28.6% | 28.3% | 27.8% | 0% | 23.5% |  |  |  |  |  |  | 
11 | CNC(=O)c1ccccc1NC(=O)C1CC(c2cc(OC)c(OC)c(OC)c2)=NO1 (configuration not stated) | 31.4% | 12% | 20.8% | 0% | 9.1% |  |  |  |  |  |  | 
12 | O=c1[nH]cc(F)c(=O)[nH]1 [FLUOROURACIL] | 81.3% | 80.8% | 85.7% | 89.7% | 80.4% | 4.8 µM | 6.3 µM | 4.5 µM | 2.4 µM | 12.5 µM |  | 
13 | CNC(=O)c1ccccc1NC(=O)C1CC(c2ccc(Cl)cc2)=NO1 (configuration not stated) | 50.6% | 7.8% | 13.3% | 5.7% | 16.5% |  |  |  |  |  |  | 
14 | Cc1cc(Cl)cc(C(=O)NC(C)C)c1NC(=O)C1CC(c2ccc(F)cc2)=NO1 (configuration not stated) | 13.6% | 17.2% | 0% | 0% | 4.8% |  |  |  |  |  |  | 
15 | Cc1cc(Cl)cc2c(=O)oc(C3CC(c4ccc(F)cc4)=NO3)nc12 (configuration not stated) | 38.9% | 42.7% | 72.1% | 64.6% | 54.7% | 53.4 µM | 53.4 µM | 34.9 µM | 35.8 µM | 51.9 µM |  | 
16 | CCN(CC)C(=O)c1cc(Cl)cc(C)c1NC(=O)C1CC(c2ccc(Cl)cc2)=NO1 (configuration not stated) | 59.2% | 76.3% | 59.6% | 63.5% | 62.1% | 37.7 µM | 37.4 µM | 36.5 µM | 37.5 µM | 34.5 µM | Dose-dependent effect | Dose-dependent effect
17 | COc1cc(C2=NOC(C(=O)Nc3ccccc3C(=O)NC(C)C)C2)cc(OC)c1OC (configuration not stated) | 11.7% | 0% | 0% | 0% | 0% |  |  |  |  |  |  | 
18 | CNC(=O)c1cc(Cl)cc(C)c1NC(=O)C1CC(c2ccc(F)cc2)=NO1 (configuration not stated) | 26.7% | 12.8% | 14.6% | 42.9% | 40.8% | > 100 µM | > 100 µM | > 100 µM | 50.3 µM | > 100 µM |  | 
19 | CC(C)NC(=O)c1ccccc1NC(=O)C1CC(c2ccc(F)cc2)=NO1 (configuration not stated) | 0% | 10.3% | 21.5% | 0% | 0% |  |  |  |  |  |  | 
20 | Cc1cc(Cl)cc(C(=O)NC2CCCCC2)c1NC(=O)C1CC(c2ccc(F)cc2)=NO1 (configuration not stated) | 10% | 15.6% | 34.3% | 33.3% | 24.8% |  |  |  |  |  |  | 
21 | CCN(CC)C(=O)c1cc(Cl)cc(C)c1NC(=O)C1CC(c2ccc(F)cc2)=NO1 (configuration not stated) | 18.2% | 15.8% | 36.4% | 10% | 14.4% | > 100 µM | > 100 µM | > 100 µM | > 100 µM | > 100 µM |  | 
22 | CCCNC(=O)c1cc(Cl)cc(C)c1NC(=O)C1CC(c2ccc(Cl)cc2)=NO1 (configuration not stated) | 16.7% | 14.7% | 24.5% | 13.6% | 22.2% |  |  |  |  |  |  | 
